From ChEMBL document CHEMBL1128362, “Structure-activity relationships of 9-alkyladenine and ribose-modified adenosine derivatives at rat A3 adenosine receptors” (J Med Chem, 1995)
Several values for one entry are separate records, joined by “and”; a condition that tells them apart may be missing. Equal entries are not always repeated. Values belong to the molecule of their own block, whether it stands above or below them. Activity calls are given as the source filed them. No cut-off for these calls is given here.

Experiments:
[1] = biological target: Adenosine receptors; A1 & A3 (Rattus norvegicus) (UniProt P25099+P28647); test: Ratio of the binding affinities against rat brain A1 and A3 receptors, KiA1/KiA3.
[2] = biological target: Adenosine receptor A2a and A3 (Rattus norvegicus) (UniProt P30543+P28647); test: Ratio of the binding affinities against rat brain A2a and A3 receptors, KiA2a/KiA3.
[3] = biological target: T1, Adenosine receptor A3 (Rattus norvegicus) (UniProt P28647); test: Ratio of the concentration (100 uM) effecting adenylyl cyclase and binding affinity against rat brain A3 receptors.
T1 sequence (whole entry): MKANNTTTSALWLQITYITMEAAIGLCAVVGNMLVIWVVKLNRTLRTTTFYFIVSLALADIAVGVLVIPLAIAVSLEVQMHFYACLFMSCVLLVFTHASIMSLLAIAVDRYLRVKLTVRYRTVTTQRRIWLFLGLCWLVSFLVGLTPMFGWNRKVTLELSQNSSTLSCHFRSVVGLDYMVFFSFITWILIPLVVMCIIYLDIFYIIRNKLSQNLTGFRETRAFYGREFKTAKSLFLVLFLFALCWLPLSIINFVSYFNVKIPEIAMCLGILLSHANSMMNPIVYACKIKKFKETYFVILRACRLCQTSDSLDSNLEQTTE
Procedure, shortened: (§1)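 This ratio is the adenylyl cyclase test concentration (20, 40 or 100 µM) divided by the A3 Ki. The Ki came from [125I]AB-MECA displacement in membranes of CHO cells expressing rat A3 receptor.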

[4] = biological target: Adenosine receptor A2a (Rattus norvegicus, UniProt P30543); test: Binding affinity against adenosine A2A receptor from rat brain.
[5] = biological target: T2, Adenosine receptor A3 (Rattus norvegicus, UniProt P28647); test: Binding affinity against adenosine A3 receptor (rat) stably expressed in CHO cell membranes.
T2 sequence (P28647 whole entry): T1 sequence (whole entry)
Procedure, shortened: (§2)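 Rat brain A3 receptor was stably expressed in CHO cell membranes and labelled with [125I]AB-MECA at 0.3 nM final, in 50 mM Tris/10 mM MgCl2/1 mM EDTA, pH 8.26. Inhibitors were in DMSO, at no more than 2% final. Incubation was 1 h at 37 °C in duplicate, ended by filtration. Nonspecific binding was defined by 200 µM NECA.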

[6] = biological target: T1, Adenosine receptor A3 (Rattus norvegicus); test: Ability to inhibit the adenylyl cyclase in CHO cells stably transfected with rat Adenosine A3 receptor at the concentration of 100 uM; type: cell-based
Procedure, shortened: (§3)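 Adenylyl cyclase activity measured in membranes of CHO cells stably transfected with rat brain A3 receptor, following an earlier published method. […] Untransfected CHO cell membranes served as the control.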

[7] = biological target: T1, Adenosine receptor A3 (Rattus norvegicus); details: CHO
[8] = biological target: T1, Adenosine receptor A3 (Rattus norvegicus); details: CHO; remark: listed apart in the source
[9] = biological target: T1, Adenosine receptor A3 (Rattus norvegicus); test: Inhibition of Adenosine A3 receptor from rat brain; details: concentration not given here; procedure, shortened: as §2
[10] = biological target: T1, Adenosine receptor A3 (Rattus norvegicus); test: Agonist elicited inhibition of adenylyl cyclase via rat Adenosine A3 receptor in transfected CHO cells and effect on IB-MECA was determined from dose response curves at the concentration of 100(uM); type: functional, cell-based
Procedure, shortened: (§4)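 CHO cell membranes stably transfected with rat A3 receptor were used to test for antagonism. Adenylyl cyclase inhibition was elicited by the A3 agonist IB-MECA across a dose-response curve, and test agent at 40 or 100 µM was checked for reversal of the agonist-induced inhibition. The cyclase measurement followed a previously described method.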

[11] = biological target: Adenosine receptor A2a (Rattus norvegicus) (UniProt P30543); test: Binding affinity against Adenosine A2A receptor from rat brain; set-up: concentration or dose not given beside the values; details: concentration not given here
Procedure, shortened: (§5)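 Rat A1 receptors came from cerebral cortical membranes with [3H]R-PIA, and rat A2a receptors came from striatal membranes with [3H]CGS 21680. Membranes were pretreated with adenosine deaminase (2 U/mL) for 30 min at 37 °C. Nonspecific binding was defined by 2-chloroadenosine at 10 µM (A1) and 200 µM (A2a).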

[12] = biological target: T1, Adenosine receptor A3 (Rattus norvegicus); test: Ability to inhibit the adenylyl cyclase in CHO cells stably transfected with rat Adenosine A3 receptor at the dose of 40(uM); type: cell-based; procedure, shortened: as §3
[13] = biological target: T1, Adenosine receptor A3 (Rattus norvegicus); test: Ratio of the concentration (40 uM) effecting adenylyl cyclase and binding affinity against rat brain Adenosine A3 receptor; procedure, shortened: as §1
[14] = biological target: T1, Adenosine receptor A3 (Rattus norvegicus); test: Ability to inhibit the adenylyl cyclase in CHO cells stably transfected with rat Adenosine A3 receptor at the concentration of 20(uM); type: cell-based; procedure, shortened: as §3
[15] = biological target: T1, Adenosine receptor A3 (Rattus norvegicus); test: Ratio of the concentration (20 uM) effecting adenylyl cyclase and binding affinity against rat brain A3 receptors; procedure, shortened: as §1
[16] = biological target: T3, Adenosine receptor A1 (Rattus norvegicus) (UniProt P25099); test: Inhibition of Adenosine A1 receptor from rat brain.; details: concentration not given here; procedure, shortened: as §5
T3 sequence (whole entry): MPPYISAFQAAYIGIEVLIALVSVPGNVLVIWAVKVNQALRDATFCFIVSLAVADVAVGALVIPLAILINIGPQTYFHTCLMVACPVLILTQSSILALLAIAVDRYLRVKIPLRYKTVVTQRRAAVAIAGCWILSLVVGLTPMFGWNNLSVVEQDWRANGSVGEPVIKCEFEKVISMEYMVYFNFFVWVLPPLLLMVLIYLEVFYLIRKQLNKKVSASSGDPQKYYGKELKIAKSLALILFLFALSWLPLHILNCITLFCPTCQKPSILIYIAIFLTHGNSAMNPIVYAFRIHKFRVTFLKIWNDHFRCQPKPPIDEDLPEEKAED

[17] = biological target: T1, Adenosine receptor A3 (Rattus norvegicus); test: Ability to inhibit the adenylyl cyclase in CHO cells stably transfected with rat Adenosine A3 receptor at the concentration of 40(uM); type: cell-based; procedure, shortened: as §3
[18] = biological target: T1, Adenosine receptor A3 (Rattus norvegicus); test: Ratio of the concentration (40 uM) effecting adenylyl cyclase and binding affinity against rat brain A3 receptors.; procedure, shortened: as §1
[19] = biological target: T4, Adenosine receptor A1 (Rattus norvegicus, UniProt P25099); test: Binding affinity against adenosine A1 receptor from rat brain.
T4 sequence (P25099 whole entry): T3 sequence (whole entry)

[20] = biological target: T1, Adenosine receptor A3 (Rattus norvegicus); details: CHO; remark: listed apart in the source
[21] = biological target: T1, Adenosine receptor A3 (Rattus norvegicus); test: Agonist elicited inhibition of adenylyl cyclase via rat Adenosine A3 receptor in transfected CHO cells and effect on IB-MECA was determined from dose response curves at the concentration of 40(uM); type: functional, cell-based; procedure, shortened: as §4

Sequence of Adenosine receptor A2a (P30543 whole entry): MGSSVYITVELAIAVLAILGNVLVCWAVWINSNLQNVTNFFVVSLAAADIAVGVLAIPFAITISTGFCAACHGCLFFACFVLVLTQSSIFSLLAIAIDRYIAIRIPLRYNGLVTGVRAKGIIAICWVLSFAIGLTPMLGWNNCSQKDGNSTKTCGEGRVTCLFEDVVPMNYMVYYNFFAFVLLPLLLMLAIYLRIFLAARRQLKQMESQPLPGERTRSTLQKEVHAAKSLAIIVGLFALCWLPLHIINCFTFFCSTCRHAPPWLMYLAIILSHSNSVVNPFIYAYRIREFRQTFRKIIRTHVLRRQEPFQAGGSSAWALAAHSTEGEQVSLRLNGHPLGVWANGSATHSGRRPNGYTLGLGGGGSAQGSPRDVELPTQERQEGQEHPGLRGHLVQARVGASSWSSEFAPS
Sequence of Adenosine receptor A2a (Rattus norvegicus) (P30543 whole entry): as above
Sequence of Adenosine receptor A2a and A3 (Rattus norvegicus) (P30543 whole entry, looked up, one chain of several): as the sequence (P30543 whole entry) above

Ratio [1]: 0.05
Ratio [2]: 0.18
Compound: Cn1cnc2c(NCc3cccc(I)c3)nc(NN)nc21

Ratio [1]: 15
Ratio [2]: 71
Ratio [3]: 8200
Compound: CNC(=O)[C@H]1O[C@@H](n2cnc3c(NCc4cccc(I)c4)nc(Cl)nc32)[C@@H]2OC(=S)O[C@@H]21

Ratio [1]: 0.12
Ratio [2]: 0.046
Compound: Cn1cnc2c(NCc3cccc(I)c3)ncnc21

Ratio [1]: 0.67
Ratio [2]: 3.7
Compound: CNc1nc(NCc2cccc(I)c2)c2ncn(C)c2n1

inhibition [6]: 44.4%
Effect [7]: inactive
Effect [8]: inactive
Compound: CNC(=O)[C@H]1O[C@@H](n2cnc3c(NCc4cccc(I)c4)ncnc32)[C@H](O)[C@@H]1O

inhibition [6]: 19.5%
Effect [10]: 0
Ratio [1]: 6.3
Ratio [2]: 5.5
Ratio [3]: 330
Compound: CSc1nc(NCc2cccc(I)c2)c2ncn(C)c2n1

inhibition [11]: 2%
Compound: CNC(=O)[C@@H]1C[C@H](N)[C@H](n2cnc3c(NCc4cccc(I)c4)nc(Cl)nc32)O1

Ratio [1]: 0.099
Ratio [2]: 0.66
Compound: CN(C)c1nc(NCc2cccc(I)c2)c2ncn(C)c2n1

inhibition [14]: 12.7%
Ratio [15]: 320
Ratio [1]: 12
Ratio [2]: 250
Compound: CNC(=O)[C@@H]1C[C@@H](OC(C)=O)[C@H](n2cnc3c(NCc4cccc(I)c4)nc(Cl)nc32)O1

Ratio [1]: 0.14
Ratio [2]: 0.08
Compound: Cn1cnc2c(NCc3cccc(I)c3)nc(N)nc21

inhibition [6]: 27.8%
inhibition [14]: 25.7% and 18%
Ratio [15]: 3.3
Ratio [1]: 0.067
Ratio [2]: 4.7
Ratio [3]: 17
Compound: CNC(=O)[C@@H]1C[C@H](N=[N+]=[N-])[C@H](n2cnc3c(NCc4cccc(I)c4)nc(Cl)nc32)O1

inhibition [17]: 5.5% and 7.3%
Ki [4]: 78.9 µM
Ki [5]: 8.59 µM
Ratio [18]: 4.6
Ratio [1]: 0.16
Ratio [2]: 9.2
Ki [19]: 1.34 µM
Effect [20]: 0
Compound: CSc1nc(NCc2cccc(I)c2)c2ncn(C[C@H](O)CO)c2n1

Ratio [1]: 0.0088
Ratio [2]: 0.053
Compound: Cn1cnc2c(NCc3cccc(I)c3)nc(Cl)nc21

inhibition [6]: 11.2%
Ki [4]: 98 µM
Ki [5]: 17.8 µM
Ratio [1]: 0.08
Ratio [2]: 5.5
Ki [19]: 1.42 µM
Ratio [3]: 5.6
Compound: CNC(=O)[C@@H]1C[C@@H](F)[C@H](n2cnc3c(NCc4cccc(I)c4)nc(Cl)nc32)O1

inhibition [17]: 35.2%
Ratio [18]: 1200
Ratio [1]: 31
Ratio [2]: 140
Ratio [3]: 3000
Compound: CNC(=O)[C@@H]1C[C@@H](O)[C@H](n2cnc3c(NCc4cccc(I)c4)nc(Cl)nc32)O1

Ratio [1]: 0.027
Ratio [2]: 0.068
Compound: COc1nc(NCc2cccc(I)c2)c2ncn(C)c2n1

inhibition [17]: 7.5% and 10.8%
Ratio [18]: 1.3
Ratio [1]: 0.37
Ratio [2]: 7.1
Effect [21]: 0
Compound: CNC(=O)[C@@H]1CC[C@H](n2cnc3c(NCc4ccccc4)nc(Cl)nc32)O1

Ki [5]: 19.5 µM
inhibition [11]: 28.5%
Ratio [1]: 1.8
Ratio [2]: > 1
Ki [19]: 35.9 µM
Compound: CNC(=O)[C@H]1C[C@@H](n2cnc3c(NCc4cccc(I)c4)ncnc32)[C@H](O)[C@@H]1O

Ratio [1]: 0.18
Ratio [2]: 5.8
Compound: CNC(=O)[C@@H]1C[C@@H](OS(C)(=O)=O)[C@H](n2cnc3c(NCc4cccc(I)c4)nc(Cl)nc32)O1

The next lines start with the molecule.

Compound: OCCn1cnc2c(NCc3cccc(I)c3)ncnc21
Ratio [1]: 0.37
Ratio [2]: 0.24

Compound: Cn1cnc2c(NC3CCCC3)ncnc21
Ki [4]: 11 µM
Ki [5]: 1330 µM
Ratio [1]: 0.00041
Ratio [2]: 0.0083

Compound: CCn1cnc2c(NC3CCCC3)ncnc21
inhibition [9]: 30%
Ratio [1]: < 1
Ratio [2]: < 1

Compound: OC[C@@H](O)Cn1cnc2c(NCc3cccc(I)c3)ncnc21
Ratio [1]: 0.55
Ratio [2]: 0.76

Compound: CS[C@H]1OC(n2cnc3c(N)ncnc32)[C@H](O)[C@@H]1O (stereo partly drawn)
inhibition [12]: 19.7%
Ratio [13]: 28

Compound: N#CCCCn1cnc2c(NCc3cccc(I)c3)ncnc21
Ratio [1]: 0.032
Ratio [2]: 0.1

Compound: O=C(O)Cn1cnc2c(NCc3cccc(I)c3)ncnc21
inhibition [11]: 9%
inhibition [16]: 17%

Compound: Nc1nc(Cl)nc2c1ncn2[C@@H]1O[C@H](CO)[C@@H](O)[C@@H]1O
inhibition [17]: 16.1%
Ki [5]: 14 µM
Ki [19]: 24.2 µM

Compound: CNC(=O)C1OC(n2cnc3c(NC(=O)c4cccc(I)c4)nc(Cl)nc32)C(OC(=O)c2ccccc2)C1OC(=O)c1ccccc1 (stereo not drawn)
inhibition [9]: 55%
inhibition [11]: 7%
inhibition [16]: 21%

Compound: CC(C)[Si]1(C(C)C)OC[C@H]2O[C@@H](n3cnc4c(NCc5cccc(I)c5)nc(Cl)nc43)[C@H](O)[C@@H]2O[Si](C(C)C)(C(C)C)O1
inhibition [6]: 8.7%
inhibition [11]: 18%
Ratio [1]: 5.1
Ratio [2]: > 7
Ratio [3]: 7.6

Compound: CC(O)[C@@H]1O[C@@H](n2cnc3c(N)ncnc32)[C@H](O)[C@@H]1O (stereo partly drawn)
inhibition [17]: 0%
Ki [4]: 54.7 µM
Ki [5]: 6 µM
Ratio [1]: < 1
Ratio [2]: < 1
Ki [19]: 150 µM

Compound: CCCCCC[C@@H]([C@@H](C)O)n1cnc2c(N)ncnc21
inhibition [17]: 5.9%
inhibition [9]: 57%
inhibition [11]: 60%
Effect [21]: 0

Compound: Cn1cnc2c(NCc3cccc(I)c3)nc(Sc3ccncc3)nc21
Ratio [1]: 0.0051
Ratio [2]: 0.07
